According to ChEMBL document CHEMBL2062360, “Distinct biological effects of golgicide a derivatives on larval and adult mosquitoes” (2012):

How the values were obtained:
Assay type in all cases: functional
[1] = system: Anopheles stephensi; test: Insecticidal activity against Anopheles stephensi second instar larvae assessed as mortality after 24 hrs by microscopic analysis relative to control
In short: (§1)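 Second instar larvae of Ae. aegypti and An. stephensi were exposed to compounds added directly to the culture media, with DMSO as the vehicle control. Larval mortality was scored 24 h later and reported as mean with SEM, with statistical testing against control.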

[2] = system: Anopheles stephensi; test: Insecticidal activity against Anopheles stephensi second instar larvae assessed as mortality at 0.2 mM after 24 hrs by microscopic analysis relative to control; in short: as §1
[3] = system: Aedes aegypti; test: Insecticidal activity against Aedes aegypti assessed as ovarian follicle size at 0.7 mM administered 1 hr post human blood-meal measured after 47 hrs (reference value: 482.6+/-4.8 um)
[4] = system: Aedes aegypti; test: Insecticidal activity against Aedes aegypti second instar larvae assessed as mortality at 0.2 mM after 24 hrs by microscopic analysis relative to control; in short: as §1
[5] = system: Aedes aegypti; test: Insecticidal activity against Aedes aegypti second instar larvae assessed as mortality after 24 hrs by microscopic analysis relative to control; in short: as §1
[6] = Selectivity ratio of mortality against Anopheles stephensi second instar larvae to mortality against Aedes aegypti second instar larvae

Row | SMILES | LC50 [1] [µM] | Activity [2] [%] | Activity [3] [um] | Activity [4] [%] | LC50 [5] [µM] | Ratio [6]
1 | Fc1cccc2c1N[C@@H](c1cccnc1)[C@H]1CC=C[C@@H]21 (racemic) | 200 | 100 | 312.1 | 91.4 | 200 | 
2 | CC(=O)NCc1ccc([C@@H]2Nc3c(F)cc(F)cc3[C@@H]3C=CC[C@@H]32)cc1 (racemic) |  | 0 | 375.4 | 0 |  | 
3 | N#Cc1ccc([C@@H]2Nc3c(F)cc(F)cc3[C@@H]3C=CC[C@@H]32)cc1 (racemic) |  | 0 | 309.5 | 0 |  | 
4 | Fc1ccc2c(c1)[C@@H]1C=CC[C@@H]1[C@H](c1cccnc1)N2 (racemic) |  | 0 | 343.8 | 0 |  | 
5 | Fc1cc(F)c2c(c1)[C@@H]1C=CC[C@@H]1[C@H](c1ccc(CNCc3ccc4ccccc4c3)cc1)N2 (racemic) |  | 0 | 255.9 | 0 |  | 
6 | CC(=O)N1c2c(F)cc(F)cc2[C@@H]2C=CC[C@@H]2[C@@H]1c1cccnc1 (racemic) |  | 0 | 442.7 | 1.7 |  | 
7 | CN1CCC(NCc2ccc([C@@H]3Nc4c(F)cc(F)cc4[C@@H]4C=CC[C@@H]43)cc2)CC1 (racemic) | 50 | 100 | 275.3 | 100 | 50 | 
8 | Fc1cc(F)c2c(c1)[C@@H]1C=CC[C@@H]1[C@H](c1ccc(CNCc3ccc(C(F)(F)F)cc3)cc1)N2 (racemic) |  | 0 | 297.5 | 0 |  | 
9 | Fc1cc(F)c2c(c1)[C@@H]1C=CC[C@@H]1[C@H](c1cncs1)N2 (racemic) |  | 37.6 | 330.8 | 0 |  | 5
10 | Fc1cc(F)c2c(c1)[C@@H]1C=CC[C@@H]1[C@@H](c1cccnc1)N2 |  | 57.5 | 407.7 | 12.3 |  | 5
11 | Fc1cc(F)c2c(c1)[C@@H]1C=CC[C@@H]1[C@H](c1ccccc1)N2 |  | 0 | 235.1 | 0 |  | 
12 | Fc1cc(F)c2c(c1)[C@@H]1C=CC[C@@H]1[C@H](c1ccccn1)N2 (racemic) | 100 | 100 | 287.5 | 100 | 100 | 
13 | Fc1cc(C(F)(F)F)cc2c1NC(c1cccnc1)[C@H]1CC=C[C@@H]21 (mixture of isomers) |  | 0 | 315 | 5.3 |  | 
14 | CCCCCCCNCc1ccc([C@@H]2Nc3c(F)cc(F)cc3[C@@H]3C=CC[C@@H]32)cc1 (racemic) |  | 0 | 243.4 | 0 |  | 
15 | NCc1ccc([C@@H]2Nc3c(F)cc(F)cc3[C@@H]3C=CC[C@@H]32)cc1 (racemic) | 100 | 81.7 | 301.5 | 91.7 | 200 | 
16 | CN1c2c(F)cc(F)cc2[C@@H]2C=CC[C@@H]2[C@@H]1c1cccnc1 (racemic) | 100 | 100 | 416.3 | 96.2 | 100 | 
17 | Fc1cc(F)c2c(c1)[C@@H]1C=CC[C@@H]1[C@H](c1ccc(C(F)(F)F)cc1)N2 (racemic) |  | 0 | 230.4 | 5.9 |  | 
18 | Fc1cc(F)c2c(c1)[C@@H]1C=CC[C@@H]1[C@H](c1cccnc1)N2 |  | 83.4 | 270 | 18.1 |  | 5
19 | CC(C)(C)[C@@H]1Nc2c(F)cc(F)cc2[C@@H]2C=CC[C@H]12 (racemic) |  | 86.4 | 326.2 | 15.4 |  | 5
20 | Fc1cc(F)c2c(c1)[C@H]1C=CC[C@H]1[C@H](c1cccnc1)N2 |  | 0 | 433.6 | 1.5 |  | 
21 | Fc1cc(F)c2c(c1)[C@H]1C=CC[C@H]1[C@@H](c1cccnc1)N2 |  | 0 | 408.2 | 4.7 |  | 
22 | Fc1cc(F)c2c(c1)[C@@H]1C=CC[C@@H]1C(c1cccnc1)N2 (mixture of isomers) |  |  | 291.8 |  |  | 
